# Screening data deposited in PubChem BioAssay by several laboratories.
# TNAP inh hiacc = TNAP (human) inhibition, high acceptor. P05186. purified TNAP, CDP-star luminescence, 1 M DEA. inhibition, % at 20 µM. hit rate 0.03% among 200,000. AID 1135;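 active means over 50% inhibition of tissue-nonspecific alkaline phosphatase at 20 µM in the single-dose screen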
# S1P4 antag = blocks the human S1P4 receptor | S1P4-expressing cells, antagonist mode, reporter read-out | inhibition, % at 4.98 µM | AID 1510 | hit rate 0.26% among 220,000; in the data active means inhibition above about 29%
# TNAP act hi DEA = TNAP (human) activation, high acceptor; P05186; purified TNAP, CDP-star luminescence, 1 M DEA, 30 min; active compounds read high; 0 = EDTA background, 1 = DMSO-only activity; activation factor at 20 µM; 200,000 tested, under 10 active; AID 1136;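 active means activation factor at least 2 at 20 µM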
#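 Test system – human TNAP · Doses – 20 µM single point · Incubation – 30 min, room temperature · Signal – luminescent substrate turnover signal · Read-out basis – activation factor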
# TNAP inh no acc = TNAP (human) inhibition, acceptor-free conditions. P05186. purified TNAP, CDP-star luminescence, 30 min. inhibition, % at 20 µM. hit rate 0.26% among 200,000. AID 1012;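 active means tissue-nonspecific alkaline phosphatase inhibition above about 50% at 20 µM in the single-dose screen, limit read from the data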
# S1P4 ag = agonists of human S1P4 receptor | O95977 | S1P4-expressing cell line, agonist reporter assay | activation, % at 4.98 µM | hit rate 0.35% among 220,000; in the data active means activation above about 11%
# S1P3 antagonist = blocks the human S1P3 receptor; hit rate 0.27% among 170,000; inhibition, % at 4.98 µM; AID 485; Q99500; CHO S1P3 NFAT-BLA reporter, FRET fluorescence, antagonist mode;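 active means inhibition above the plate cutoff, the mean inhibition of test wells on that plate plus 3 SD, cut at about 28% in these data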;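 further: cells challenged with S1P at its EC80 of 0.8 µM; blue over green emission ratio from cleaved BLA substrate after 4 h stimulation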
# Target sequence (Q99500 whole entry, looked up): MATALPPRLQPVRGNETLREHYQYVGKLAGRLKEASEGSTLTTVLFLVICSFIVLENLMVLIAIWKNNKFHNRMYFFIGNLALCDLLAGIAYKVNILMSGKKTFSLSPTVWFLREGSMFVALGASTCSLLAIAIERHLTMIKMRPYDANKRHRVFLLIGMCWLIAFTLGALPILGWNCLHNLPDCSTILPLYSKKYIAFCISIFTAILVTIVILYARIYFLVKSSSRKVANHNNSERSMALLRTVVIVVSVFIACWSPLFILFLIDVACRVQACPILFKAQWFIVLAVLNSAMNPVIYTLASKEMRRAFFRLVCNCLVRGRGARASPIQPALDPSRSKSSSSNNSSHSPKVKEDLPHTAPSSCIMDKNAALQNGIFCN
# Hits are given with their value; - = inactive; . = not tested or not shown. An excerpt weighted towards active compounds, which were near 1.1% of everything screened.
SMILES,TNAP inh hiacc,S1P4 antag,TNAP act hi DEA,TNAP inh no acc,S1P4 ag,S1P3 antagonist
CCN=C(NS(=O)(=O)c1ccc(Br)cc1)c1ccc(Cl)cc1,-,-,-,-,-,-
COc1ccc(Nc2nc(N)nc(CSc3n[nH]c(-c4ccccc4)n3)n2)cc1,-,-,-,81,-,-
CCn1c(=O)c2cc(C(=O)N3CCCC3)sc2c2ccccc21,-,-,-,-,-,57
Nc1nc(CSc2n[nH]c(-c3ccccc3)n2)nc(Nc2ccccc2)n1,-,-,-,90,-,-
O=C(NC(=S)Nc1ccccc1O)c1ccc(Cl)cc1Cl,-,-,-,-,-,-
COc1cccc(NS(=O)(=O)c2ccc(OC)c(OC)c2)c1,-,-,-,-,-,63
O=C(c1ccc(-c2ccccc2)cc1)N1CCN(c2nc3ccccc3o2)CC1,-,-,-,-,-,53
CCOc1ccc(S(=O)(=O)Nc2ccc(O)c(Sc3ncn[nH]3)c2)cc1,-,-,-,77.4,-,.
O=C(CSc1n[nH]c(-c2ccccc2)n1)Nc1ccc(Br)cn1,-,-,-,57,-,.
Cc1cc(C)nc(Nc2n[nH]c(-c3ccccc3Cl)n2)n1,-,-,-,-,-,-
Cc1ccc(CS(=O)(=O)CCC(=O)NCCCN2CCCC2)cc1,-,-,-,-,-,82
CSc1cccc(NC(=S)N(CCCN2CCCC(C)C2)Cc2cccs2)c1 (configuration not stated),-,-,-,-,-,-
S=c1[nH]nc(-c2ccccn2)n1/N=C/c1ccccc1,-,-,-,-,-,-
Cc1cc(C(=O)CSc2n[nH]c(-c3ccccc3F)n2)c(C)n1Cc1cccs1,-,-,-,91,-,.
Cc1ncc(CO)c(/C=N/NC(=O)c2cc(Br)ccc2O)c1O,-,-,-,58.3,-,-
O=C(NCCN1CCOCC1)c1ccc(-c2ccccc2)cc1,-,-,-,-,-,-
COc1ccc2c(CC(=O)Nc3ccc(OC)c(NS(=O)(=O)c4ccc(F)cc4)c3)coc2c1,-,-,-,-,-,81
Brc1ccc(C2NCCS2)cc1 (configuration not stated),-,-,-,72,-,-
CCCCNC(=O)CC1Nc2ccccc2NC1=O (configuration not stated),-,-,-,-,-,-
Nc1ncnc2c1ncn2C1OC(CO)C(O)C1N (configuration not stated),.,-,.,.,-,-
COc1ccc(NC(=O)/C(Cl)=C(/Cl)S(=O)Cc2ccc(Cl)cc2)cn1 (configuration not stated),-,52,-,-,-,44
CC(=O)C1=C(c2cccc([N+](=O)[O-])c2)N(C(C)=O)n2c(C)nnc2S1,-,-,-,62.9,-,-
COC(=O)c1cn(N(C)c2ncc(C(F)(F)F)cc2Cl)c(=O)c2ccccc12,-,-,-,-,-,.
CC(=O)c1ccc(N2CCN(c3ccc(C(F)(F)F)cn3)CC2)cc1,-,-,-,-,-,77
Cc1cc(N2CCCC(C(=O)Nc3cccc(Cl)c3)C2)n2ncnc2n1 (configuration not stated),-,-,-,-,-,-
SMILES,TNAP inh hiacc,S1P4 antag,TNAP act hi DEA,TNAP inh no acc,S1P4 ag,S1P3 antagonist
CCc1ccc(NC(=O)c2c(C(=O)Nc3ccccc3)sc3nc(C)cc(=O)n23)cc1,-,-,-,-,-,-
CCN1/C(=C/C(C)=C/c2sc3ccccc3[n+]2CC)Sc2ccccc21,-,-,-,59,-,-
CCOc1ccc(NS(=O)(=O)c2ccc(NS(=O)(=O)c3ccc(SC)cc3)cc2)cc1,-,-,-,-,-,.
Cc1ccc(NC(=O)CNc2ccc(N3CCOCC3)cc2)cc1S(=O)(=O)N(C)C,-,-,-,-,-,-
CN1CCC(=NOc2ccc([N+](=O)[O-])cc2)CC1,-,-,-,-,-,-
Cc1ccc(C(=O)NCCNS(C)(=O)=O)cc1,-,-,-,-,-,-
O=C(Cn1ncc2c1-c1ccccc1OC2)N1CCc2ccccc21,-,-,-,-,-,-
O=[N+]([O-])c1ccc(N2CCOCC2)cc1O,.,-,.,.,-,-
O=C(O)CNC(=O)/C=C/c1ccc(Cl)cc1Cl,-,-,-,60,-,-
COc1cccc(CNS(=O)(=O)/C=C/c2ccc3c(c2)OCO3)c1,-,-,-,-,-,.
CCc1ccccc1NC(=O)CSc1nc(-c2ccccc2)nn1C(=O)c1cccc([N+](=O)[O-])c1,-,-,-,-,-,.
O=C(O)c1[nH]nc2c1COc1ccccc1-2,-,-,-,91,-,-
CCOc1cccc(/C=N/NC(=S)Nc2ccccc2[N+](=O)[O-])c1O,-,-,-,-,-,-
Cc1cc(C)n2c(=O)c3ccc(Cl)cc3nc2c1C#N,-,-,-,-,-,-
CC(C)N(Cc1ccccc1)C(=S)NC1CCCCC1,-,-,-,-,-,-
O=C1N=c2ccccc2=C1c1sc(Nc2ccc(O)cc2)nc1O,-,-,-,82,-,-
CN1CCc2cc(Cl)c(O)cc2[C@@H](c2ccccc2)C1,-,-,-,-,-,-
Cn1c(=O)c(C(=O)CN2CCOCC2)c(N)n(Cc2ccccc2)c1=O,-,-,-,-,-,-
CC1(C)CC(=O)c2c(-c3cccnc3)n[nH]c2C1,-,-,-,72,-,.
COc1ccc(C2CC(=O)Nc3n[nH]c(-c4ccccc4)c32)cc1OC (configuration not stated),-,-,-,64,-,-
Cc1ccc(-c2nc(Nc3ccccc3)n[nH]2)cc1,-,-,-,50,-,-
CCOc1cc(/C=C2\CCC/C(=C\c3cc(Cl)c(O)c(OCC)c3)C2=O)cc(Cl)c1O,53,-,-,-,-,.
O=C(Cn1nnc2ccccc2c1=O)N1CCOCC1,-,-,-,-,-,-
NC(=O)C1CCN(CC(=O)Nc2cccnc2Cl)CC1,-,-,-,-,-,-
CCOC(=O)c1nc(NNC(C)=O)sc1C,-,-,-,-,-,-
SMILES,TNAP inh hiacc,S1P4 antag,TNAP act hi DEA,TNAP inh no acc,S1P4 ag,S1P3 antagonist
Cc1cc(C)nc(-n2nc(C)cc2NC(=O)CNCc2ccccc2)n1,-,-,-,-,-,.
N#CCCS(=O)(=O)c1nnnn1-c1ccccc1,-,38,-,-,-,-
COc1cccc(C2Nc3ccccc3C(=O)N2O)c1O (configuration not stated),-,-,-,74,-,-
CCOC(=O)/C(=C/C1=CC(=C/N(C)C)/C(=O)O1)C(C)=O,.,-,.,.,-,-
C/C(CC(=O)Nc1ccccc1Br)=N\NC(=O)C(=O)N1CCCC1,-,-,-,66,-,.
COc1ccc(C2=Nn3c(nnc3-c3ccccc3OC)SC2)cc1OC,-,-,-,-,-,54
O=C(OCn1ncc(Cl)c(Cl)c1=O)c1cccc(C(F)(F)F)c1,-,34,-,-,-,.
Cc1nc2sc(C(=O)Nc3ccccc3)c(N)c2c(C)c1[N+](=O)[O-],-,-,-,-,-,-
